Experiments:
BaF3 [1] = assay: Antiproliferative activity against mouse BaF3 cells transfected with FLT3 ITD F691L mutant assessed as cell growth inhibition incubated for 72 hrs by CCK-8 assay; assay type: functional
Method in brief: (§1)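 Kinase-transformed isogenic BaF3 lines grown in RPMI 1640 with 10% FBS, 2% L-glutamine and pen/strep at 37 °C, 5% CO2. Seeded at 1500-3000 cells/well and treated with a compound concentration series for 72 h. Viability read by CCK8 absorbance at 450 nm.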

[2] = Toxicity in nu/nu mouse xenografted with human MV4-11 cells assessed as reduction in body weight at 25 to 100 mg/kg/day, po administered via gavage for 28 days; assay type: organism-based; settings: in vivo, 672 h, dose 25-100 mg/kg/day, time 28 day
Method in brief: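 Mice were inoculated with MV4-11 cells. Once tumours reached a mean volume of about 200 mm3, animals received vehicle or compound orally once daily for 28 days. Body weight was tracked and expressed relative to the initial weight, which was set as 100%.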

[3] = Cmax in Sprague-Dawley rat at 1 mg/kg, iv; assay type: ADME, organism-based; design: dose 1 mg/kg, route iv; settings: in vivo
Method in brief: (§2)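 Sprague-Dawley rats dosed IV at 1 mg/kg or by oral gavage at 10 mg/kg. Parameters from plasma exposure: AUC(0-t), AUC(0-∞), MRT, T1/2, Tmax, Vz, CLz, Cmax. Values are mean ± SD from three animals.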

MV4-11 [4] = assay: Inhibition of AKT phosphorylation at Thr308 residue in human MV4-11 cells harboring FLT3-ITD mutant incubated for 4 hrs by Western blot analysis; assay type: cell-based; settings: dose 0.01-3 µM
Method in brief: (§3)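 Cells were exposed to the compound at a series of concentrations for 4 h, and whole-cell lysates were analysed by Western blot. MV4-11 cells were grown in IMDM with 10% FBS. MOLM13 and MOLM14 cells were grown in RPMI 1640 with 10% FBS. All cultures were kept at 37 °C with 5% CO2.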

cells [5] = assay type: functional; settings: Homo sapiens, AML3; time 72 hrs
BaF3 [6] = assay: Antiproliferative activity against mouse BaF3 cells transfected with FLT3 ITD mutant harboring AML patient derived LKWEFPRENLEFEVTGSSDNEYFYVDFREYEYD sequence assessed as cell growth inhibition incubated for 72 hrs by CCK-8 assay; assay type: functional; method in brief: as §1
[7] = AUC (0 to t) in Sprague-Dawley rat at 1 mg/kg, iv; assay type: ADME, organism-based; design: dose 1 mg/kg, route iv; settings: in vivo; method in brief: as §2
[8] = Apparent volume of distribution in Sprague-Dawley rat at 1 mg/kg, iv; assay type: ADME, organism-based; settings: in vivo, read-out: Vz; method in brief: as §2
MOLM-13 [9] = assay: Induction of apoptosis in human MOLM-13 cells harboring FLT3-ITD mutant assessed as increase in cleaved PARP level incubated for 24 hrs by Western blot analysis; assay type: functional, cell-based; settings: dose 0.1-3 µM
MOLM-14 [10] = assay: Inhibition of AKT phosphorylation at Thr308 residue in human MOLM-14 cells harboring FLT3-ITD mutant incubated for 4 hrs by Western blot analysis; assay type: cell-based; settings: dose 0.01-3 µM; method in brief: as §3
[11] = AUC (0 to t) in Sprague-Dawley rat at 10 mg/kg, po; assay type: ADME, organism-based; design: dose 10 mg/kg, route po; settings: in vivo; method in brief: as §2
BaF3 [12] = assay: Antiproliferative activity against mouse BaF3 cells transfected with TEL-fused FLT3 assessed as cell growth inhibition incubated for 72 hrs by CCK-8 assay; assay type: functional; method in brief: as §1
[13] = Cmax in Sprague-Dawley rat at 10 mg/kg, po; assay type: ADME, organism-based; design: dose 10 mg/kg, route po; settings: in vivo; method in brief: as §2
[14] = target: Macrophage colony-stimulating factor 1 receptor (Homo sapiens, UniProt P07333); assay: Inhibition of CSF1R (unknown origin) preincubated for 60 mins followed by ATP addition and measured after 1 hr by ADP-Glo assay
cells [15] = assay type: functional; settings: Homo sapiens, AML4; time 72 hrs
[16] = target: Mitogen-activated protein kinase kinase kinase kinase 1 (Homo sapiens, UniProt Q92918); assay: Inhibition of HPK1 (unknown origin) assessed as residual activity at 1 uM preincubated for 60 mins followed by ATP addition and measured after 1 hr by ADP-Glo assay relative to control; settings: time 2.0 hrs
BaF3 [17] = assay: Antiproliferative activity against mouse BaF3 cells transfected with FLT3 ITD D835N mutant assessed as cell growth inhibition incubated for 72 hrs by CCK-8 assay; assay type: functional; method in brief: as §1
MOLM-13 [18] = assay: Downregulation of c-Myc protein expression in human MOLM-13 cells harboring FLT3-ITD mutant incubated for 4 hrs by Western blot analysis; assay type: functional, cell-based; settings: dose 0.01-3 µM
Method in brief: (§4)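 MOLM13 and MOLM14 cells exposed to the indicated concentrations for 4 h. Whole-cell lysates analysed by Western blot for c-Myc, alongside FLT3 Tyr589/591, STAT5, AKT and ERK phosphorylation.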

MV4-11 [19] = assay: Inhibition of ERK phosphorylation at Thr202/Tyr204 residues in human MV4-11 cells harboring FLT3-ITD mutant incubated for 4 hrs by Western blot analysis; assay type: cell-based; settings: dose 0.01-3 µM; method in brief: as §3
[20] = AUC (0 to infinity) in Sprague-Dawley rat at 10 mg/kg, po; assay type: ADME, organism-based; design: dose 10 mg/kg, route po; settings: in vivo; method in brief: as §2
[21] = MRT (0 to t) in Sprague-Dawley rat at 1 mg/kg, iv; assay type: ADME, organism-based; settings: in vivo
Method in brief: (§5)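 Sprague-Dawley rats were dosed either intravenously at 1 mg/kg or by oral gavage at 10 mg/kg. Plasma PK parameters were AUC(0-t), AUC(0-∞), MRT(0-t), T1/2, Tmax, Vz, CLz, Cmax and F%. Values are the mean ± SD of three independent animals.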

BaF3 [22] = assay: Antiproliferative activity against mouse BaF3 cells transfected with TEL-fused cKIT assessed as cell growth inhibition incubated for 72 hrs by CCK-8 assay; assay type: functional; method in brief: as §1
MV4-11 [23] = assay: Downregulation of c-Myc protein expression in human MV4-11 cells harboring FLT3-ITD mutant incubated for 4 hrs by Western blot analysis; assay type: functional, cell-based; settings: dose 0.01-3 µM; method in brief: as §3
BaF3 [24] = assay: Antiproliferative activity against mouse BaF3 cells transfected with TEL fused FLT3 G697R mutant assessed as cell growth inhibition incubated for 72 hrs by CCK-8 assay; assay type: functional; method in brief: as §1
[25] = Apparent volume of distribution in Sprague-Dawley rat at 10 mg/kg, po; assay type: ADME, organism-based; settings: in vivo; method in brief: as §2
[26] = AUC (0 to infinity) in Sprague-Dawley rat at 1 mg/kg, iv; assay type: ADME, organism-based; design: dose 1 mg/kg, route iv; settings: in vivo; method in brief: as §2
MOLM-14 [27] = assay: Downregulation of c-Myc protein expression in human MOLM-14 cells harboring FLT3-ITD mutant incubated for 4 hrs by Western blot analysis; assay type: functional, cell-based; settings: dose 0.01-3 µM; method in brief: as §4
MV4-11 [28] = assay: Antitumor activity against human MV4-11 cells xenografted in nu/nu mouse assessed as increase in tumor cell apoptosis administered orally via gavage for 28 days by tunel staining based immunohistochemical analysis; assay type: functional; settings: dose 25-100 mg/kg/day, route po, time 28.0 day
Method in brief: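 Tumours taken from MV4-11 xenograft mice after 28 days of daily oral dosing. Tissue stained with HE, Ki-67 (proliferation) and TUNEL (apoptosis), and treated groups compared with the vehicle group.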

MOLM-14 [29] = assay: Induction of apoptosis in human MOLM-14 cells harboring FLT3-ITD mutant assessed as increase in cleaved caspase-3 level incubated for 24 hrs by Western blot analysis; assay type: functional, cell-based; settings: dose 0.1-3 µM
[30] = MRT (0 to t) in Sprague-Dawley rat at 10 mg/kg, po; assay type: ADME, organism-based; settings: in vivo; method in brief: as §5

Chain of Mitogen-activated protein kinase kinase kinase kinase 1 (Q92918 whole entry, looked up): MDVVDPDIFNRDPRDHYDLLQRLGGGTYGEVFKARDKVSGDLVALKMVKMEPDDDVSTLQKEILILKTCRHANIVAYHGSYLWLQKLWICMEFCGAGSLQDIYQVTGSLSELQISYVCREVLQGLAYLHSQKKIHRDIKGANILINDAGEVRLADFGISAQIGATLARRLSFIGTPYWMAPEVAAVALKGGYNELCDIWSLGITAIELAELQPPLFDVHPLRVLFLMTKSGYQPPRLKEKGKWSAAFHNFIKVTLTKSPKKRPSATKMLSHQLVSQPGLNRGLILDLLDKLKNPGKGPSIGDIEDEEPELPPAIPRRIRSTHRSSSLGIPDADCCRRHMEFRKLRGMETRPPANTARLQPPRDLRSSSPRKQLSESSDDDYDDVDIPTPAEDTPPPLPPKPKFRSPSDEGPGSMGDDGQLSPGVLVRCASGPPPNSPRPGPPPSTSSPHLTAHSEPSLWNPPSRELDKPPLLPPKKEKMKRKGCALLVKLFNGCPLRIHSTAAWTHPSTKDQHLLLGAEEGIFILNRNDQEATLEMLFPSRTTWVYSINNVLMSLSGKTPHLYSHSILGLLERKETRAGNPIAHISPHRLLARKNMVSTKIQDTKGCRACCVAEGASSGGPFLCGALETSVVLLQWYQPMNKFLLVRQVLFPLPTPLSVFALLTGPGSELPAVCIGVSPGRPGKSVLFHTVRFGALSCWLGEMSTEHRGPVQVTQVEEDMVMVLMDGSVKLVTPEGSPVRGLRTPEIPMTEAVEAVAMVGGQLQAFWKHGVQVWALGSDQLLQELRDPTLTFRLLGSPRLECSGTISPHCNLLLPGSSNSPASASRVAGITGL
Chain of Macrophage colony-stimulating factor 1 receptor (P07333 whole entry): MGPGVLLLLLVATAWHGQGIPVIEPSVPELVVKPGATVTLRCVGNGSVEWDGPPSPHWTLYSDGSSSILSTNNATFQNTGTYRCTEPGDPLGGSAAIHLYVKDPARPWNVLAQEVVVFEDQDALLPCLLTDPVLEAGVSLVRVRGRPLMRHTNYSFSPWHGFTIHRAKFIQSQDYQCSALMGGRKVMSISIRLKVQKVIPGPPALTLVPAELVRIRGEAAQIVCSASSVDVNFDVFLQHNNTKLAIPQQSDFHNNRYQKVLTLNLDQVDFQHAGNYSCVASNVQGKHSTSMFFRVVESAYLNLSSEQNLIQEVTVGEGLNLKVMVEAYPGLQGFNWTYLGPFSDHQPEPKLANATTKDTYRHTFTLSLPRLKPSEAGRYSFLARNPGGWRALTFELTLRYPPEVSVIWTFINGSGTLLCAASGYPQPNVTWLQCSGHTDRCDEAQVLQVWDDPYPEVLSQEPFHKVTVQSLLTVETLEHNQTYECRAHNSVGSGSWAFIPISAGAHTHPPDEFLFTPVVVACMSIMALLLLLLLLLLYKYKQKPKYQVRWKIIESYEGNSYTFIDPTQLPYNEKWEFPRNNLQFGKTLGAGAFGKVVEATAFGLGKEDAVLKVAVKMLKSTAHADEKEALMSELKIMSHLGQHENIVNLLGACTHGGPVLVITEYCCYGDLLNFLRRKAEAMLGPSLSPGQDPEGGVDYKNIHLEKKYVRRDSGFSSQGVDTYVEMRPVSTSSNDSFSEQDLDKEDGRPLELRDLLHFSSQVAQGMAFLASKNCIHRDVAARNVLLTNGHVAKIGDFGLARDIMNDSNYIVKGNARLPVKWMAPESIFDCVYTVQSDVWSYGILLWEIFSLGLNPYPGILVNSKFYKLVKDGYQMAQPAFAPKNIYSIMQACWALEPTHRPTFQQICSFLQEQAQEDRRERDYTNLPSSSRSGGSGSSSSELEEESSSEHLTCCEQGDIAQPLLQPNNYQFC

CC(=O)Nc1cc(Oc2ccc(NC(=O)Cc3ccccc3C(F)(F)F)cc2)ncn1
GI50 (BaF3 [1]): > 10 µM
Activity [2]: Non-Toxic
Cmax [3]: 1030 ng/mL
inhibition (MV4-11 [4]): Dose-Dependent Effect
GI50 (cells [5]): > 10 µM
GI50 (BaF3 [6]): 0.082 µM
AUC(0-t) [7]: 1560 ng·h/mL
Vd [8]: 1.2 L/kg
Activity (MOLM-13 [9]): Dose-Dependent Effect
inhibition (MOLM-14 [10]): Dose-Dependent Effect
AUC(0-t) [11]: 26700 ng·h/mL
GI50 (BaF3 [12]): 0.249 µM
Cmax [13]: 3630 ng/mL
IC50 [14]: 0.212 µM
GI50 (cells [15]): > 10 µM
Activity [16]: 0.6%
GI50 (BaF3 [17]): > 10 µM
Activity (MOLM-13 [18]): Dose-Dependent Effect
inhibition (MV4-11 [19]): Dose-Dependent Effect
AUC(0-inf) [20]: 28000 ng·h/mL
MRT last [21]: 1.9 h
GI50 (BaF3 [22]): > 10 µM
Activity (MV4-11 [23]): Dose-Dependent Effect
GI50 (BaF3 [24]): 0.54 µM
Vz [25]: 1.5 L/kg
AUC(0-inf) [26]: 1590 ng·h/mL
Activity (MOLM-14 [27]): Dose-Dependent Effect
Activity (MV4-11 [28]): Dose-Dependent Effect
Activity (MOLM-14 [29]): Dose-Dependent Effect
MRT last [30]: 4.5 h
